Measurements reported in ChEMBL document CHEMBL3526120, “Plasma stability-dependent circulation of acyl glucuronide metabolites in humans: how circulating metabolite profiles of muraglitazar and peliglitazar can lead to misleading risk assessment” (Drug Metab Dispos, 2011).

How the values were obtained:
[1] = Drug excretion in human bile treated with [14C]muraglitazar at 20 mg, po measured during 3 to 8 hrs; type: ADME, organism-based; conditions: in vivo
[2] = Chemical stability of compound assessed as aglycon formation rate in 50 mM phosphate buffer at pH 7.4 by HPLC analysis; type: physicochemical
Method in brief: (§1)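 Synthetic 1-O-β-acyl glucuronide at 50 μg/mL, incubated at 37°C and pH 7.4. […] used 50 mM sodium phosphate buffer; […] used human plasma buffered with 50 mM phosphate. Samples were taken at 0.25–48 h (3 tubes per time point), frozen at -80 °C and run on HPLC system III. Aglycon formation rate is the mean of rates within the linear range (<3 hr).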

Homo sapiens [3] = experiment: Drug level in human plasma assessed as compound formation treated with [14C]muraglitazar at 20 mg, po administered as single dose measured after 1 hr by HPLC analysis; type: ADME, organism-based; conditions: in vivo
Method in brief: (§2)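 Healthy males aged 18–45 (four subjects) fasted at least 8 h, then took a single oral PEG-400 solution (~100 μCi) of [14C]muraglitazar 20 mg or [14C]peliglitazar 10 mg. K2EDTA plasma was taken at 1, 4, 12 and 24 h, acidified to 5% acetic acid and stored at -20 °C. Plasma was pooled across subjects, extracted three times with methanol/acetonitrile (1:3), and fractions from HPLC system II were radiocounted. Concentration came from relative radioactivity distribution, total radioactivity and specific activity.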

Plasma = experiment: Stability in human plasma assessed as aglycon formation rate by HPLC analysis in presence of 50 mM phosphate; type: ADME, cell-free; method in brief: as §1
Liver microsome [4] = experiment: Drug metabolism in human liver microsomes assessed as glucuronide oxidation rate per mg of protein in presence of NADPH; type: ADME
Method in brief: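 Acyl glucuronide (20 μM) was incubated for 15 min with human liver microsomes (2 mg/mL protein) in 50 mM sodium phosphate, with and without 1 mM NADPH. Products were separated on HPLC system II, quantified by UV at 278 nm and identified by LC/MS.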

[5] = Drug excretion in human urine treated with [14C]muraglitazar at 20 mg, po measured during 0 to 168 hrs; type: ADME, organism-based; conditions: in vivo
[6] = Drug excretion in human bile treated with [14C][…] at […], po measured during 3 to 8 hrs; type: ADME, organism-based; conditions: in vivo
Homo sapiens [7] = experiment: Drug level in human plasma assessed as compound formation treated with [14C]peliglitazar at 10 mg, po administered as single dose measured after 1 to 24 hrs by HPLC analysis; type: ADME, organism-based; conditions: in vivo; method in brief: as §2
[8] = Drug excretion in human urine treated with [14C][…] at […], po measured during 0 to 168 hrs; type: ADME, organism-based; conditions: in vivo
Hepatocyte = experiment: Drug metabolism in human hepatocytes assessed as glucuronidation rate per 10^6 cells at 5 uM after 1 hr by LC-MS/HPLC analysis in Krebs-Henseleit buffer
Liver microsome [9] = experiment: Drug metabolism in human liver microsomes assessed as glucuronidation rate per mg of protein at 10 uM after 15 mins by LC-MS/HPLC analysis in presence of 2 mM UDPGA; type: ADME; conditions: 0.25 h
Method in brief: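 Human liver microsomes (1 mg/mL protein) with substrate 10 μM final, UDPGA 2 mM, MgCl2 10 mM, Tris 100 mM pH 7.4. Started with substrate at 37°C, stopped after 15 min with one volume acetonitrile, centrifuged. Supernatant analysed by LC/MS; fraction from the 278 nm UV trace as metabolite/(metabolite + parent).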

Homo sapiens [10] = experiment: Drug metabolism in human plasma assessed as acyl isomer formation at 20 mg, po administered as single dose by HPLC analysis; type: ADME, organism-based; conditions: in vivo
Method in brief: (§3)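 Healthy male volunteers received a single oral [14C] dose (approximately 100 μCi) in PEG-400 after fasting. K2EDTA blood drawn at 1, 4, 12 and 24 h. Plasma acidified to 5% acetic acid, stored at -20°C, pooled across subjects and extracted three times with methanol/acetonitrile (1:3). Radio-HPLC used fraction collection and counting; protein pellets were counted after NaOH digestion.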

Homo sapiens [11] = experiment: Drug metabolism in human plasma assessed as muraglitazar-1-O-beta-acyl glucuronide formation at 20 mg, po administered as single dose measured after 4 to 24 hrs by HPLC analysis; type: ADME, organism-based; conditions: in vivo; method in brief: as §3
Homo sapiens [12] = experiment: Drug metabolism in human plasma assessed as muraglitazar-1-O-beta-acyl glucuronide formation at 20 mg, po administered as single dose after 1 hr by HPLC analysis; type: ADME, organism-based; conditions: in vivo; method in brief: as §3
[13] = Drug excretion in human urine at 20 mg, po measured during 0 to 168 hrs; type: ADME, organism-based; conditions: read-out: Drug excretion
[14] = Drug excretion in human bile at 20 mg, po measured during 3 to 8 hrs; type: ADME, organism-based; conditions: read-out: Drug excretion
Homo sapiens [15] = experiment: Drug metabolism in human plasma assessed as acyl isomer formation at 10 mg, po administered as single dose by HPLC analysis; type: ADME, organism-based; conditions: in vivo; method in brief: as §3
Homo sapiens [16] = experiment: Drug metabolism in human plasma assessed as peliglitazar-1-O-beta-acyl glucuronide formation at 10 mg, po administered as single dose measured after 1 to 24 hrs by HPLC analysis; type: ADME, organism-based; conditions: in vivo; method in brief: as §3

Drug metabolism [2] | Drug metabolism (Plasma) | Drug metabolism (Liver microsome [4]) | Compound | Drug metabolism (Hepatocyte) | Drug metabolism (Liver microsome [9]) | dose excreted [13] | dose excreted [14] | other results
3.5 ug/ml.hr | 16.7 ug/ml.hr | 22 pmol/min | COc1ccc(OC(=O)N(CC(=O)O[C@@H]2O[C@H](C(=O)O)[C@@H](O)[C@H](O)[C@H]2O)Cc2ccc(OCCc3nc(-c4ccccc4)oc3C)cc2)cc1 |  |  |  |  | Drug excretion [1]: 15%; Drug metabolism (Homo sapiens [3]): metabolite_detected; Drug excretion [5]: 0.81%
0.5 ug/ml.hr | 5.9 ug/ml.hr | 24 pmol/min | COc1ccc(OC(=O)N(CC(=O)O[C@@H]2O[C@H](C(=O)O)[C@@H](O)[C@H](O)[C@H]2O)[C@@H](C)c2ccc(OCCc3nc(-c4ccccc4)oc3C)cc2)cc1 |  |  |  |  | Drug excretion [6]: 16%; Drug metabolism (Homo sapiens [7]): metabolite_detected; Drug excretion [8]: 0.24%
 |  |  | COc1ccc(OC(=O)N(CC(=O)O)C[14c]2[14cH][14cH][14c](OCCc3nc(-c4ccccc4)oc3C)[14cH][14cH]2)cc1 | 60 pmol/min | 33 pmol/min |  |  | Drug metabolism (Homo sapiens [10]): metabolite_not_detected; Drug metabolism (Homo sapiens [11]): metabolite_not_detected; Drug metabolism (Homo sapiens [12]): metabolite_detected
 |  |  | COc1ccc(OC(=O)N(CC(=O)O)Cc2ccc(OCCc3nc(-c4ccccc4)oc3C)cc2)cc1 [MURAGLITAZAR] |  |  | 2.13% | 39.9% | 
 |  |  | COc1ccc(OC(=O)N(CC(=O)O)[C@@H](C)c2ccc(OCCc3nc(-c4ccccc4)oc3C)cc2)cc1 [PELIGLITAZAR] |  |  | 1.24% | 24.4% | 
 |  |  | COc1ccc(OC(=O)N(CC(=O)O)[14C@@H](C)c2ccc(O[14CH2]Cc3nc(-c4ccccc4)oc3C)cc2)cc1 | 49 pmol/min | 32 pmol/min |  |  | Drug metabolism (Homo sapiens [15]): metabolite_not_detected; Drug metabolism (Homo sapiens [16]): metabolite_detected
